Screening results (PubChem)
Many of the other results were omitted from the sample, so hits are more common in it than they were.
Myeloid diff MLP: compounds promoting myeloid differentiation; calls only at 10 µM; 1% of 360,000 active; ER-HoxA9 myeloid progenitors, lysozyme-GFP differentiation, flow cytometry; AID 624256;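 active = normalized GFP-positive differentiation at or above the plate's own cutoff, the solvent-only control mean plus 3 SD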;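 note: cells exposed to compound for four days before flow analysis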
XiGFP reactiv: activators of X-chromosome reactivation in mouse fibroblasts. XiGFP mouse fibroblasts, % GFP-positive cells imaging, 3 d; cells co-treated with 5-aza-dC sensitizer; scaled so ellipticine positive control = 100%. activation, % at 7.58 µM. 0.055% of 360,000 active;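 active = mean normalized replicate activation at least 10% and every replicate at or above 10%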;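 note: 0% = median of on-plate neutral control wells and 100% = ellipticine 6 µM median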
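Material: SV40-immortalized XiGFP fibroblast cells, line 68-5-11 | Buffer or medium: DMEM containing 5-aza-dC | Dosing: One concentration, pinned | Times: 3 d treatment, 15 min room-temperature fixation | Controls: Ellipticine 6 µM positive control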
ABCB6 inh 2: human ABCB6 transporter inhibition | Q9NP58 | K562-ABCB6 porphyrin accumulation, flow cytometry, 1 h; active compounds read low | fluorescence ratio to DMSO, % at 10 µM | 0.19% of 360,000 active;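 active = fluorescence ratio to DMSO below 75%, the collection mean minus 3 SD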;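 note: signal is porphyrin accumulated inside mitochondria; 100% equals median channel fluorescence of DMSO control wells; lower ratio means ABCB6 inhibition with less porphyrin fluorescence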
Target sequence (Q9NP58 whole entry, looked up): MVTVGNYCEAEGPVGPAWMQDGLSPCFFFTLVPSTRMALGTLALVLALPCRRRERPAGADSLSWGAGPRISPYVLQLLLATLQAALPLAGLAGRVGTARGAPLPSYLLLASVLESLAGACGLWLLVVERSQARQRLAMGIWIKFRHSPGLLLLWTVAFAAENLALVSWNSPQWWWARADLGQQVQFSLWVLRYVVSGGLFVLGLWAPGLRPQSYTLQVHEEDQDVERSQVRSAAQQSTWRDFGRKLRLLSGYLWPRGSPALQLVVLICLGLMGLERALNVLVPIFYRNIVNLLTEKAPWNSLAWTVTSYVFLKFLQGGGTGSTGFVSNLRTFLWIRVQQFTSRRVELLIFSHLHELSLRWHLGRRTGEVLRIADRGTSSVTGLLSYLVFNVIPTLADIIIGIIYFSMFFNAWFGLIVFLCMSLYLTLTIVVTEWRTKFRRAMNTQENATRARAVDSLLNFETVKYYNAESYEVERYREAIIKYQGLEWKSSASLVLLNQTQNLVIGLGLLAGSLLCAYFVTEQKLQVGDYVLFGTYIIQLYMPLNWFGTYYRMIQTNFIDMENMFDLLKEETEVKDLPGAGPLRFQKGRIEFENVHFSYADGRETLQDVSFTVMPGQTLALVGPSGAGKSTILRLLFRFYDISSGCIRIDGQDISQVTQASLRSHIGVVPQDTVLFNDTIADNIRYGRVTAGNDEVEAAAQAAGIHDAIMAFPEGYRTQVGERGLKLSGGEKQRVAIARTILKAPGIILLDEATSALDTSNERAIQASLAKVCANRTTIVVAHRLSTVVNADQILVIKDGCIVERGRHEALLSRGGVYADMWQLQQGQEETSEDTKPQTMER
Myeloid diff CP1: promotes myeloid progenitor differentiation. shares compounds with Myeloid diff MLP. ER-HoxA9 myeloid progenitors, GFP/Mac1 double-positive flow. calls only. 2% of 2,300 active;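 active = share of green or green-and-red cells above 9 and 9% in run 1 or 4 and 3% in run 2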
GFP autofluor: counter-screen for myeloid differentiation promoters: compound fluorescence. shares compounds with Myeloid diff MLP. ER-HoxA9 myeloid progenitors, no estrogen, GFP autofluorescence flow cytometry; vehicle wells 0%, positive control 100%. fluorescence response, % (concentration not given with the values). 7.4% of 2,300 active. AID 651707;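 active = over 5% cells positive for green fluorescent reporter, or over 2% positive for both it and APC stain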;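 note: range taken on the double positive population between DMSO and positive control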
An asterisk follows results filed as active; i = inactive; . = no result given; + = active, no number.

SMILES	Myeloid diff MLP	XiGFP reactiv	ABCB6 inh 2	Myeloid diff CP1	GFP autofluor
O=C(Nc1c2c(nn1-c1ccc(Cl)cc1)CS(=O)(=O)C2)C1CC1	i	0	94	.	.
C[C@@H]1CN([C@H](C)CO)C(=O)Cc2cc(NS(=O)(=O)c3ccc(Cl)cc3)ccc2O[C@H]1CN(C)S(=O)(=O)c1ccccc1	.	0	.	.	.
Nc1c(Cl)cc2c(c1Br)Cc1ccccc1-2	i	3	97	.	.
CCOC(=O)[C@H]1[C@H]2COc3ccc(Br)cc3[C@H]2N2C(=O)CN(CCc3c[nH]c4ccccc34)C(=O)[C@@]12C	i	0	98	.	.
c1ccc(-c2ccccc2OCCCN2CCOCC2)cc1	i	0	103	.	.
COc1ccc(-n2c(=S)[nH]c3cc(C(=O)O)ccc3c2=O)cc1	i	0	97	.	.
CCCNC(=O)N1CCC2(CC1)CN(S(C)(=O)=O)[C@@H](CO)c1c2c2ccc(OC)cc2n1C	.	0	.	.	.
CN1/C(=C\C(=O)c2cncc(Br)c2)C(C)(C)c2ccccc21	+	0	523	i	20*
Cc1ccc(S(=O)(=O)N[C@H]2CC[C@H](CCNC(=O)Nc3ccc(Cl)cc3)O[C@@H]2CO)cc1	.	0	.	.	.
CCc1c(-c2ccccc2F)ncn1Cc1cccc(-c2ccccc2)c1	i	.	.	i	2
Cc1[nH]c2ccccc2c1-c1nc2ccccc2[nH]1	+	.	92	i	0
CCNC(=O)c1cc2c(=O)n3cccc(C)c3nc2n(CCc2ccccc2)c1=N	i	.	108	.	.
C=CCNC(=S)Nc1ccccc1	i	.	95	.	.
CC(C)NC(=O)Nc1ccc2c(c1)C(=O)N([C@H](C)CO)C[C@H](C)[C@@H](CN(C)CC1CC1)OCCCC[C@H](C)O2	.	-1	.	.	.
Cc1cc(C(=O)COc2ccc(F)cc2Br)c(C)n1C1CC1	i	0	96	i	2
Cc1noc(C)c1S(=O)(=O)Nc1ccc2c(c1)C(=O)N([C@@H](C)CO)C[C@@H](C)[C@@H](CN(C)CC1CC1)OCCCC[C@@H](C)O2	.	0	.	.	.
O=C(C[C@@H]1C[C@@H]2c3cc(NC(=O)Nc4ccccc4F)ccc3O[C@@H]2[C@@H](CO)O1)NCC1CC1	.	0	.	.	.
CCOC(=O)C1=C(c2ccccc2)NC(=O)NC1c1ccc(OC)c(OC)c1 (stereo not given)	i	0	100	.	.
CC1(C)CC(=O)C=C(Nc2ccc(C(=O)O)cc2)C1	+	.	96	i	0
Cc1ccc(S(=O)(=O)NCc2ccco2)cc1C	i	.	99	.	.
C[C@H](CO)N1C[C@H](C)[C@@H](CN(C)S(=O)(=O)c2ccc(Cl)cc2)Oc2c(NS(=O)(=O)c3ccccc3)cccc2C1=O	.	-1	.	.	.
Cc1cccc(-c2ccc([C@@H]3[C@@H](CO)N4C(=O)CN(C(=O)c5cnccn5)C[C@H]34)cc2)c1	.	1	.	.	.
COc1cccc(NC(=O)C[C@H]2CC[C@H]3[C@@H](COc4ccc(NC(=O)c5ccccc5F)cc4C(=O)N3C)O2)c1	.	0	.	.	.
CC(C)NC(=O)N(C)C[C@@H]1Oc2ccc(NC(=O)c3ccncc3)cc2C(=O)N([C@@H](C)CO)C[C@H]1C	.	0	.	.	.
O=C(c1ccc2c(=O)n3c(nc2c1)CCCCC3)N1CCN(c2ccc(Cl)cc2)CC1	i	0	93	i	0
SMILES	Myeloid diff MLP	XiGFP reactiv	ABCB6 inh 2	Myeloid diff CP1	GFP autofluor
COc1ccc(C(=O)Nc2ccccc2C(=O)NCc2ccco2)cc1OC	i	.	91	.	.
CCCNC(=O)N1CCC2(CC1)CN(C(C)=O)[C@@H](CO)c1c2c2ccc(OC)cc2n1C	.	0	.	.	.
Cc1ccc(C)c(S(=O)(=O)N2CCN(C(=O)Cc3ccccc3)CC2)c1	i	0	96	.	.
CCOC(=O)/C=C1\SCC(=O)N1CC(=O)NC12CC3CC(CC(C3)C1)C2	+	.	96	i	0
CC(=O)Nc1ccc2c(c1)C(=O)N(C)C[C@@H](C)[C@H](CN(C)C(C)=O)O2	.	0	.	.	.
Cc1ccc(S(=O)(=O)/N=C(\N)Nc2nc(C)c3cc(C)c(C)cc3n2)cc1	i	.	99	i	0
O=S(=O)(N[C@H]1CC[C@H](CCn2cc(-c3ccccc3F)nn2)O[C@@H]1CO)c1ccc(F)cc1	.	0	.	.	.
CC(CNC(=O)C1CCCCC1)NC(=O)C1CCCCC1 (stereo not given)	+	.	97	i	0
CN1CCN(C(=O)C[C@@H]2C[C@H]3c4cc(NC(=O)c5ccc6c(c5)OCO6)ccc4O[C@H]3[C@H](CO)O2)CC1	.	0	.	.	.
Cc1cc(Nc2ccccc2)c2c([N+](=O)[O-])ccc(C)c2n1	i	0	96	i	0
Cc1ccc(-n2nnnc2CNC(=O)c2ccc([N+](=O)[O-])o2)cc1C	+	0	97	i	0
O=C(Nc1nc2c(s1)CN(Cc1ccccc1)CC2)C1CCC1	i	0	99	.	.
C[C@@H]1CN([C@H](C)CO)C(=O)c2ccccc2-c2ccccc2CO[C@@H]1CN(C)C(=O)c1ccccc1	.	0	.	.	.
C[C@@H]1CCCCO[C@H](CN(C)C(=O)Nc2ccc(C(F)(F)F)cc2)[C@H](C)CN([C@@H](C)CO)C(=O)c2cc(NC(=O)C3CCCCC3)ccc2O1	.	0	.	.	.
COc1ccc(NC(=O)N2CCN(CCC#N)CC2)cc1	i	.	97	i	0
Cc1ccc(NS(=O)(=O)c2ccc(NC(=O)CSc3ccc(Cl)cc3)cc2)c(C)c1	i	.	91	.	.
CC(=O)c1c(C)n(CC(=O)NCc2ccc3c(c2)OCO3)c2ccccc12	+	.	94	i	98*
C[C@@H]1CN([C@H](C)CO)C(=O)c2cccc(NS(=O)(=O)c3cccs3)c2O[C@@H]1CN(C)Cc1ccc(-c2ccccc2)cc1	.	-1	.	.	.
CCC(CO)n1c(SCc2cc(=O)oc3cc(C)ccc23)nc2ccccc2c1=O (stereo not given)	i	.	86	+	1
C[C@H](CO)N1C[C@H](C)[C@H](CN(C)Cc2ccc3c(c2)OCO3)Oc2c(NS(=O)(=O)c3ccc(Cl)cc3)cccc2C1=O	.	0	.	.	.
Cc1ccc(S(=O)(=O)Nc2ccc3c(c2)OCCO3)cc1	i	0	104	.	.
CC[C@H](CO)Oc1cc(NCc2ccc(Cl)c(Cl)c2)c2ncn(C(C)C)c2c1	i	0	99	.	.
O=C(CSc1nc2ccccc2n1CC(=O)N1CCCC1)Nc1ccc2c(c1)OCO2	+	.	97	i	0
CNC[C@@H]1OCc2cnnn2CCCC(=O)N([C@H](C)CO)C[C@@H]1C	.	0	.	.	.
COc1ccc(-c2cn3c(C)c(C(=O)N4CCCc5ccccc54)sc3n2)cc1	i	0	99	.	.
